Data set [1] concerns the target Carbonic anhydrase 1 (Homo sapiens, UniProt P00915). In words: Inhibition of human CA1 after 15 mins by stopped-flow CO2 hydration assay.
In data set [2] the target is Carbonic anhydrase 2 (Homo sapiens, UniProt P00918). As to the kind of experiment: Inhibition of human CA2 after 15 mins by stopped-flow CO2 hydration assay.
Data set [3] deals with Carbonic anhydrase 9 (Homo sapiens, UniProt Q16790). In words: Inhibition of human CA9 after 15 mins by stopped-flow CO2 hydration assay.
In data set [4] the target is Carbonic anhydrase 12 (Homo sapiens, UniProt O43570). In words: Inhibition of human CA12 after 15 mins by stopped-flow CO2 hydration assay.
Sequence of Carbonic anhydrase 12 (O43570 whole entry): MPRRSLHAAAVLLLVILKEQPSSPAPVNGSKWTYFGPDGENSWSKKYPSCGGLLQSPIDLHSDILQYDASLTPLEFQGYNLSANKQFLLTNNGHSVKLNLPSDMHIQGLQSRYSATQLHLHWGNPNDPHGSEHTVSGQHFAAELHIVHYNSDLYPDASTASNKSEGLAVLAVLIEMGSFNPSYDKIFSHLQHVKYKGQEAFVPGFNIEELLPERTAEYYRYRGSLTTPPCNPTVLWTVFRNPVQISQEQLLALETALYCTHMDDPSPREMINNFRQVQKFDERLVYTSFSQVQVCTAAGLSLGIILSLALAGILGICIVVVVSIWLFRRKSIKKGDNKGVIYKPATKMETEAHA
In data set [5] the test system is HT-29. In words: Antiproliferative activity against human HT-29 cells at 30 to 100 uM after 16 hrs under normoxic conditions by MTT assay. Format: functional, cell-based. The method in brief: (§1)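 HT-29 colon cancer cells in DMEM high glucose with 20% FBS were seeded at 1·10^4/well. After 24 h they were exposed to 0–300 μM compound for 16, 48 or 72 h in air (20% O2, 5% CO2, 37 °C). MTT (1 mg/ml) was added for 30 min, formazan dissolved in DMSO and read at 550 nm. Viability is relative to untreated control (100%). Quadruplicates on ≥3 cell batches, mean ± SEM.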
In general terms: Tetrazolium assays rely on reduction of a dye to a coloured formazan, in cell work by metabolically active cells.

Data set [6] relates to HT-29. As to the kind of experiment: Antiproliferative activity against human HT-29 cells at 30 to 300 uM after 48 hrs under hypoxic conditions by MTT assay. The data set is classed as functional, cell-based. The method in brief: (§2)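 Hypoxic workstation at 0.1% O2, 5% CO2 and residual N2. HT-29 cells (DMEM high glucose, 20% FBS; 1·10^4/well) were treated 24 h post-plating with 0–300 μM compound for 16, 48 or 72 h. Viability was measured by MTT reduction (1 mg/ml, 30 min, 37 °C; DMSO-dissolved formazan, A550) and expressed as % of untreated control. Quadruplicates, ≥3 batches, mean ± SEM.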

A short description of data set [7]: Solubility of the compounds at 300 uM. The data set is classed as physicochemical.
The test system of data set [8] is HT-29. As to the kind of experiment: Antiproliferative activity against human HT-29 cells at 100 uM after 48 hrs under normoxic conditions by MTT assay. Format: functional. The method in brief: as §1
Data set [9] concerns HT-29. As to the kind of experiment: Antiproliferative activity against human HT-29 cells at 30 to 100 uM after 72 hrs under normoxic conditions by MTT assay. The data set is classed as functional, cell-based. The gist of the method: as §1
The test system of data set [10] is HT-29. In words: Antiproliferative activity against human HT-29 cells at 30 to 100 uM after 48 hrs under normoxic conditions by MTT assay. The data set is classed as functional, cell-based. The method in brief: as §1
The test system of data set [11] is HT-29. In words: Antiproliferative activity against human HT-29 cells at 30 to 100 uM after 72 hrs under hypoxic conditions by MTT assay. The data set is classed as functional, cell-based. The method in brief:
as §2

The subject of data set [12] is HT-29. As to the kind of experiment: Antiproliferative activity against human HT-29 cells at 30 to 300 uM after 16 hrs under normoxic conditions by MTT assay. Format: functional, cell-based. The gist of the method:
as §1

Data set [13] has as its system HT-29. As to the kind of experiment: Antiproliferative activity against human HT-29 cells at 30 to 300 uM after 48 hrs under normoxic conditions by MTT assay. The data set is classed as functional, cell-based. The gist of the method: as §1
Data set [14] relates to HT-29. As to the kind of experiment: Antiproliferative activity against human HT-29 cells at 30 uM after 48 hrs under hypoxic conditions by MTT assay. Format: functional. The gist of the method:
as §2

Data set [15] deals with HT-29. In words: Antiproliferative activity against human HT-29 cells at 30 to 300 uM after 72 hrs under hypoxic conditions by MTT assay. Format: functional, cell-based. The method in brief:
as §2

For data set [16], the system named is HT-29. In words: Antiproliferative activity against human HT-29 cells at 100 uM after 72 hrs under hypoxic conditions by MTT assay. The data set is classed as functional. The gist of the method: as §2

Active and inactive are the calls of the source. The rule behind the calls is not given here.

Sequence of Carbonic anhydrase 1 (P00915 whole entry): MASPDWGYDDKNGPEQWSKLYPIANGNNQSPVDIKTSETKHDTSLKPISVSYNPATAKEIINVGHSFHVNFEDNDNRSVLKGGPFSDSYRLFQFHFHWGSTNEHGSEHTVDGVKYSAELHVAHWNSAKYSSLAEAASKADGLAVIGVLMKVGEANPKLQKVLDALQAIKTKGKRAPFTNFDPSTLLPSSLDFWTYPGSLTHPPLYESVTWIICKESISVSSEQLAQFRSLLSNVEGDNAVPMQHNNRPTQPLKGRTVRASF

In general, Ki refers to a dissociation constant, usually derived from enzyme kinetics or from competition with a known ligand. A high value points to a looser hold on the target. On to `CC(=O)c1c(O)c2cc(Br)ccc2oc1=O`, for which the Ki in data set [1] was over 10 µM; in [2], over 10 µM; in data set [3], 0.0082 µM; in [4], 0.0056 µM. The outcome in data set [5], in data set [6], in data set [9], in data set [10] and in data set [11] was Active. In data set [7], the solubility result is “Insoluble”. The compound further yielded an Activity in [8] of 35%.

For `O=c1oc2ccccc2c2c1cnn2-c1ccccc1`, the inhibitory constant (Ki) was over 10 µM in data set [1], over 10 µM in data set [2], 0.0301 µM in data set [3] and over 10 µM in [4]. The result in data set [12], in data set [13] and in [6] was Active. Moreover, in data set [14], the Activity entry is “<=70%”.

`Cc1nn(-c2ccccc2)c2c1c(=O)oc1ccc(NC(=O)c3ccccc3)cc12`: the inhibition constant (Ki) in data set [1] was over 10 µM; in data set [2], over 10 µM; in [3], 0.0153 µM; in data set [4], over 10 µM. For the same compound, the outcome in data set [12], in data set [13] and in data set [15] was Active. For the same compound, the Activity in [8] was 50%; in [16] it was 40%.

The values are drawn from ChEMBL document CHEMBL4145519, “Structural investigations on coumarins leading to chromeno[4,3-c]pyrazol-4-ones and pyrano[4,3-c]pyrazol-4-ones: New scaffolds for the design of the tumor-associated carbonic anhydrase isoforms IX and XII” (Eur J Med Chem, 2018).
